# High-throughput results: PubChem, several laboratories
# Sampled rows, rich in hits. Any-hit rate of the full collection: about 1.4%.
# DYRK1A inh: inhibitors of rat Dyrk1A kinase; inhibition, % at 12.5 µM; Q63470; actives 0.43% (n = 310,000); ADP-Glo luminescence, NFATc1 peptide; in the data active = inhibition above about 50%;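 note: plate controls were vehicle with enzyme for no effect and no enzyme for full effect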
# CAL PDZ FP-1: CAL PDZ (human) peptide binding inhibition; purified CAL PDZ, TMR-peptide fluorescence polarization, 1 h; inhibition, % at 24.9 µM; actives 0.92% (n = 300,000);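 active = mean inhibition of at least 30% with at least half of replicates also reaching 30%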;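 note: 0% = DMSO neutral control and 100% = excess unlabeled competitor peptide PRC23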
# CDK5 inh: inhibitors of human CDK5/p35 kinase; Q00535+Q15078; Recombinant CDK5/p35, ADP-Glo luminescence, 60 min; inhibition, % at 10 µM; actives 0.01% (n = 330,000);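 active = highest replicate inhibition of at least 50% and at least 75% of replicates reaching 50%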;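 note: plate controls were DMSO neutral control for no effect and GW8510 at 10 µM for full effect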
# Target sequence (Q00535 whole entry, looked up): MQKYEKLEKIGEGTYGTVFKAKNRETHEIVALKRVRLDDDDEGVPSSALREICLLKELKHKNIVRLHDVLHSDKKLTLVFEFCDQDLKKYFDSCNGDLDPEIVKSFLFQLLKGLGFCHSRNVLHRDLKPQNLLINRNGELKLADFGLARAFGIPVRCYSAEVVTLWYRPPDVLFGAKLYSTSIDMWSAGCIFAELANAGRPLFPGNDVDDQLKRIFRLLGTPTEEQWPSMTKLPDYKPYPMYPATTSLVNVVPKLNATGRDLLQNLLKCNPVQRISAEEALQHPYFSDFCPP
# Target sequence (Q15078 whole entry, looked up): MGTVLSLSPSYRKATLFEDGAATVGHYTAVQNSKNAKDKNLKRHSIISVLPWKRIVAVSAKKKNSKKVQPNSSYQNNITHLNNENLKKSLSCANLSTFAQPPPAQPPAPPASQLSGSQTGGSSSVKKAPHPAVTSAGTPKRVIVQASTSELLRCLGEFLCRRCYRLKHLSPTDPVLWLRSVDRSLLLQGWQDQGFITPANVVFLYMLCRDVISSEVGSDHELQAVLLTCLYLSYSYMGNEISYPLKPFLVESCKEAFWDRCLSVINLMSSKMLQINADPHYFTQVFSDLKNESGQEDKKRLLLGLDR
# CAL PDZ FP-2: blocks peptide binding to human CAL PDZ domain | Q9HD26 | purified CAL PDZ, TMR-peptide fluorescence polarization, 1 h | inhibition, % at 20 µM | actives 0.02% (n = 330,000) | AID 504414;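 active = highest replicate inhibition of at least 40%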;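 note: plate controls were DMSO neutral control wells for no effect and unlabeled competitor peptide control wells for full effect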
#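 Material: tagged CAL PDZ protein CerCALP, purified; buffer or medium: sodium phosphate/NaCl buffer pH 7.4 with TCEP, IgG, Thesit; also added: fluorescent TMR peptide probe; schedule: 1 h incubation at room temperature before polarization reading; technique: fluorescence polarization from S- and P-plane intensities, G-factor corrected; control set: unlabelled peptide and DMSO controls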
# Tb MetRS inh: Trypanosoma brucei MetRS inhibition. inhibition, % at 11.9 µM. actives 0.4% (n = 360,000). purified T. brucei MetRS, ATP depletion, Kinase-Glo luminescence;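 active = inhibition above a per-plate cutoff of the control wells' mean inhibition plus 3 SD, cut at about 5.5% in these data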;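 note: 0% = DMSO wells median and 100% = median of wells with control inhibitor compound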
#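 Measured by: Kinase-Glo luciferase luminescence reporting remaining unconsumed ATP. Material: purified T. brucei MetRS enzyme. Doses: 11.9 µM compound single dose, 0.9% DMSO. Medium: HEPES buffer containing pyrophosphatase, BSA, spermine, DTT. Times: 15 min preincubation, 2 h reaction, all 25 °C. Reagent: methionine, ATP and bulk E. coli tRNA.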
# PvdQ inh: blocks Pseudomonas aeruginosa PvdQ acylase activity. purified PvdQ acylase, fluorescence plate reader. inhibition, % at 10 µM. actives 0.063% (n = 340,000). AID 488965; in the data active = inhibition above about 30%, passing the limit was not always enough;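 note: 0% = vehicle neutral wells and 100% = reference inhibitor wells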
# Tb MetRS conf: confirmation of Trypanosoma brucei MetRS inhibitors; actives 93% (n = 1,400); shares compounds with Tb MetRS inh; T. brucei MetRS enzyme, luminescence (ATP depletion); inhibition, % at 11.9 µM; in the data active = inhibition above about 7%
# Jurkat tox: counter-screen for T. brucei MetRS inhibitors: Jurkat cell cytotoxicity. shares compounds with Tb MetRS inh. Jurkat cells viability, ATP luminescence. inhibition, % at 8.3 µM. actives 12% (n = 1,400). AID 624413; in the data active = inhibition above about 15%;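 note: 0% = vehicle and 100% = reference inhibitor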
# TbMetRS FP orth: T. brucei MetRS inhibition, orthogonal assay; inhibition, % at 11.9 µM; shares compounds with Tb MetRS inh; AID 651607; actives 44% (n = 1,400); purified T. brucei MetRS, fluorescence polarization; in the data active = inhibition above about 17%;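 note: 0% = vehicle wells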
# Numbers without * were called inactive; nt = no result shown.
SMILES,DYRK1A inh,CAL PDZ FP-1,CDK5 inh,CAL PDZ FP-2,Tb MetRS inh,PvdQ inh,Tb MetRS conf,Jurkat tox,TbMetRS FP orth
Cc1ccc(Cn2nnnc2CN2CCC(c3nc4ccc(Cl)cc4[nH]3)CC2)cc1,11,-6,1,-2,21*,7,36*,43*,12
CCCCOCCCNC(=O)C[C@@H]1C[C@@]2(C(=O)OC)CC(C)(C)CC=C2N(Cc2ccccc2)C1=O,nt,nt,nt,nt,-1,nt,nt,nt,nt
Cc1ccc(-c2nn3c(C)nnc3c3ccccc23)cc1S(=O)(=O)NCCN1CCOCC1,-4,nt,0,-3,0,-7,nt,nt,nt
O=C(Cn1cc(C(=O)c2cccs2)c2ccccc21)NCC1CCCO1 (stereo unspecified),3,-39,-2,-1,0,-10,nt,nt,nt
Cc1ccc(S(=O)(=O)N2C[C@H]3C(=O)C[C@@H](c4cccs4)N(S(=O)(=O)c4ccc(C)cc4)[C@H]3C[C@H]2c2ccccc2)cc1,nt,nt,nt,nt,-1,nt,nt,nt,nt
CC(C)(C)Cc1c(-c2ccc(C#N)cc2)nc2c(Cl)cc(C(F)(F)F)cn12,nt,nt,nt,nt,0,nt,nt,nt,nt
COc1cccc(CNC(=O)[C@@H]2CCCN2C(=O)OC(C)(C)C)c1,nt,nt,nt,nt,-2,nt,nt,nt,nt
c1ccc2[nH]c(CN3CCOCC3)nc2c1,0,-1,0,-1,-1,3,nt,nt,nt
CN(CC(=O)Nc1cccc(F)c1)C(=O)c1ccc(-c2ccc(Cl)cc2)o1,5,6,0,-1,21*,3,39*,-10,24*
CN(C)CCn1ccc(O)c(Cc2ccc(Cl)cc2)c1=O,-3,5,2,0,-1,-3,nt,nt,nt
Cc1ccccc1C(=O)NNC(=S)NC(=O)c1ccc(Cl)cc1Cl,4,-4,-1,-2,0,-2,nt,nt,nt
Clc1ccc2[nH]c3c(NCCCN4CCOCC4)ncnc3c2c1,7,-4,-3,1,45*,4,56*,6,48*
Cc1nn(CC(=O)NCCc2ccc(Cl)cc2Cl)c(C)c1[N+](=O)[O-],-4,-6,-2,-3,16*,5,33*,-4,14
CC(C)NC(=O)C1(C#N)C=C1c1ccccc1 (stereo unspecified),nt,nt,nt,nt,0,nt,nt,nt,nt
CN(CC(=O)Nc1cccc(F)c1)C(=O)CCSc1ccc(F)cc1,2,1,-1,-2,15*,-8,42*,1,20*
Cc1cccc(N2CCN(C(=O)c3[nH]c(C(F)(F)F)nc3-c3ccccc3)CC2)c1C,nt,nt,nt,nt,0,nt,nt,nt,nt
OCC1(Cc2ccccc2Cl)CCN(C/C=C/c2ccccc2)CC1,9,0,0,-3,7.2*,1,19*,5,4
O=C(C1=C(O)C(=O)N(CC2CCCO2)C1c1ccccc1)c1ccco1 (stereo unspecified),3,-3,1,-1,0,-10,nt,nt,nt
Cc1cc(NS(=O)(=O)c2ccc(Nc3nc(-c4ccc(O)cc4)cs3)cc2)no1,30,1,-4,-1,5.7*,-12,11*,-1,0
CCOc1cc(/C=C2\SC(=S)N(NS(=O)(=O)c3ccc(C)cc3)C2=O)ccc1O,2,nt,-2,-3,5.8*,4,11*,-4,32*
CN(CC(=O)Nc1ccc(Cl)cc1)C(=O)CCC1CCCC1,nt,1,-4,0,6.7*,7,52*,7,20*
CCCCN1C[C@H](c2ccc(OC)cc2)[C@@H](CC(=O)Nc2ccc(Br)cc2)C1=O,nt,nt,nt,nt,45*,nt,68*,9,34*
Cn1cc(S(=O)(=O)N2CCOCC2)cc1C(=O)NCc1ccc(Cl)cc1,1,nt,0,-2,36*,-10,51*,-2,28*
CCCCNC(=O)C1(C)CCCCN1C(=O)c1cc2ccccc2s1 (stereo unspecified),nt,nt,nt,nt,-1,nt,nt,nt,nt
CCN(CC)S(=O)(=O)c1cc(NC(=O)c2ccc(-n3cncn3)c([N+](=O)[O-])c2)ccc1C,3,-3,0,0,18*,-10,47*,35*,39*
SMILES,DYRK1A inh,CAL PDZ FP-1,CDK5 inh,CAL PDZ FP-2,Tb MetRS inh,PvdQ inh,Tb MetRS conf,Jurkat tox,TbMetRS FP orth
CN(C)CCNc1nc(Oc2cccc(F)c2)c2sccc2n1,nt,nt,nt,nt,0,nt,nt,nt,nt
C[C@H](O)[C@@H]1C(=O)N2CCc3c([nH]c4ccccc34)[C@@H]2C[C@@H]1N(C)S(=O)(=O)c1ccccc1,nt,nt,nt,nt,27*,nt,23*,5,8
Cc1cc(C)c(NC(=O)CNC(=O)c2ccc(-n3cncn3)c([N+](=O)[O-])c2)c(C)c1,7,2,-3,-2,8.0*,-4,35*,-2,15
Cc1ccc(NC(=O)CNC(=O)c2ccccc2F)cc1Cl,3,-2,-1,-1,-1,-1,nt,nt,nt
CC(=O)Nc1ccc(NC(=O)CCOc2ccccc2C)cc1,-1,nt,-1,0,0,-3,nt,nt,nt
O=C(CNc1cccc2ccccc12)N/N=C/c1ccc[nH]1,-3,17,0,0,9.8*,-4,65*,64*,44*
Cc1ccccc1C(=O)N(C)[C@H]1C[C@H]2c3[nH]c4ccccc4c3CCN2C(=O)[C@H]1[C@H](C)O,nt,nt,nt,nt,31*,nt,48*,4,18*
Cc1ccc(SCc2nc3ccccc3n2CC(=O)Nc2ccc(Cl)cc2)cc1,0,-2,1,nt,17*,-18,22*,2,89*
C=CCc1cccc(/C=C/c2cc(=O)c3ccccc3[nH]2)c1O,3,-3,1,-4,6.4*,-5,19*,15*,8
O=C(O)c1cccc(-n2c(O)c(C=C3N=c4ccccc4=N3)sc2=S)c1,2,-4,-1,-3,18*,14,41*,-3,14
Cc1ccc(NC(=O)C(C)c2cccc(C(=O)c3ccccc3)c2)cc1O (stereo unspecified),10,-2,-2,-2,84*,-9,99*,33*,78*
Cc1ccc2[nH]c3c(N4CCN(Cc5ccccc5)CC4)ncnc3c2c1,1,17,-1,-3,8.1*,-5,18*,15*,4
N#CC(C#N)=C1C=CC=CN1/C(=C\c1ccco1)C(=O)c1ccc(Br)cc1,48,10,2,0,1,-14,nt,nt,nt
C=CCn1c(Cc2nc3ccc(Cl)cc3[nH]2)n[nH]c1=S,3,-1,0,-2,6.7*,-4,21*,0,15
OC(Cc1cccc(Br)c1)c1ncc(-c2cccc(C(F)(F)F)c2)[nH]1 (stereo unspecified),nt,nt,nt,nt,0,nt,nt,nt,nt
Nc1ccc2c(c1)N1CCN=C1S2,-2,-5,0,1,-1,-18,nt,nt,nt
CC(OC(=O)c1ccc(S(C)(=O)=O)c([N+](=O)[O-])c1)C(=O)NC1C2CC3CC(C2)CC1C3 (stereo unspecified),nt,nt,nt,nt,-2,nt,nt,nt,nt
COc1ccc(N2C[C@H](CSC)[C@@H](CC(=O)Nc3ccc(Br)cc3)C2=O)cc1,nt,nt,nt,nt,19*,nt,43*,0,19*
